# Bioassay records from PubChem BioAssay.
# Hits are enriched below; roughly 2.6% of the tested compounds scored in any of these assays.
# HIV Env fusion – inhibitors of HIV-1 Env-driven cell-cell fusion, primary screen, HeLa-JRFL effector, CEM21 target cells, luciferase | 360,000 compounds, 1.1% hits | AID 651610, 2012 | inhibition, % at 12.3 µM;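 active means mean replicate inhibition score of at least 50 and every replicate individually at or above 50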;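 further: 0% = plate neutral controls and 100% = maraviroc near 300 nM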
# Vif imaging – HIV Vif self-association inhibitors, primary screen, imaging, HEK293T, single point; HEK293T cells, Vif self-association by quenched fluorescence, 24 h; inhibition, % at 7.49 µM; 340,000 compounds, 0.35% hits; in the data active means inhibition above about 50%, passing the limit was not always enough
# FN deposition inh – inhibitors of fibronectin matrix deposition, primary screen, AH1F cells, Alexa488-fibronectin fluorescence, plate reader | AID 743247, 2014 | AH1F fibroblasts, overnight | 350,000 compounds, 0.086% hits | inhibition, % at 12.6 µM;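 active means mean inhibition across replicates of 30% or more, regardless of how many single replicates reach that level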;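 further: positive control wells lacked labelled fibronectin entirely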
#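 test system = AH1F fibroblasts assembling fluorescent fibronectin matrix | quantity = 10000 AH1F cells per well | buffer or medium = DMEM plus 2% serum, read in PBS | doses = single dose, pinned | incubation = 1 h cell attachment, overnight exposure to compound and label | detection = fluorescence at 485 nm excitation, 525 nm emission | read-out basis = inhibition from reduced deposited-fibronectin fluorescence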
# miR-122 sensor – miR-122 Renilla sensor signal increase in Huh7, primary screen, miR-122 inhibitor project, cell-based, single point, plate reader | Huh7 miR-122 Renilla luciferase sensor, 48 h; neutral wells = 0, positive control = 100 | activation (reporter increase), % at 12.5 µM | 340,000 compounds, 0.3% hits | AID 602342, 2012;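 active means mean replicate activation score at least 90 and every replicate individually at or above 90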;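 further: higher luciferase means less miR-122 activity so hits act as miR-122 inhibitors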
# S100A4 MyoIIA – inhibitors of S100A4-myosin IIA peptide binding, primary screen, biochemical, fluorescence polarization, TAMRA-MyoIIA peptide; AID 652163, 2013; 360,000 compounds, 0.14% hits; inhibition, % at 10.7 µM; Protein S100-A4 (Homo sapiens), P26447;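 active means mean inhibition of at least 70% across replicates, with every replicate also reaching that level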
# Target sequence (P26447 whole entry, looked up): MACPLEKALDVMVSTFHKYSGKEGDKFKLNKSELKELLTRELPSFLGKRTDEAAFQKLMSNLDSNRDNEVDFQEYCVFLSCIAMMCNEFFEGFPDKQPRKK
#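 Material: human S100A4 monomer with TAMRA-labelled myosin IIA peptide; buffer or medium: HEPES pH 7.2 with CaCl2, KCl, NaCl, DTT, Triton; compound dosing: one concentration per compound; schedule: 5 min incubation before reading; benchmarks: neutral control DMSO, positive control TFP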
# rRNA inh HTS – reduced GFP signal of wild-type E. coli, primary screen, bacterial rRNA inhibitor project, GFP/RFP fluorescence, OD600, single point; GFP signal change (wild-type ribosome), % (no concentration beside the values); 350,000 compounds, 1.6% hits; AID 720706, 2013; E. coli WT GFP vs humanized-ribosome RFP mutants, 24 h; active compounds read low; DMSO median 0, no signal -100;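 active means significant combined selectivity score with lowered wild-type GFP, culture density cut under 30%, mutant RFP and density less affected; inactive means any of these conditions unmet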
# Starred values were filed as active, the others as inactive; ? = inconclusive; nt = no result shown; [ ] = another dose, or the depositor's remark.
SMILES,HIV Env fusion,Vif imaging,FN deposition inh,miR-122 sensor,S100A4 MyoIIA,rRNA inh HTS
S=C(NCCc1ccccn1)Nc1cc(Cl)cc(Cl)c1,4,0,-1,nt,11,-32*
Cc1ccc2oc(=O)c(/C=C(\O)c3cccs3)nc2c1,-27,89*,1,nt,3,-6
C=CCN(C(=O)c1csnn1)C(C(=O)NC1CCCCC1)c1ccc(Cl)cc1 (stereo not given),10,-13,-10,6,-1,-4
COC(=O)[C@]1(Cc2ccccc2)N[C@H](CN(C)C(=O)Nc2ccc(C(F)(F)F)cc2)[C@@H]2C(=O)N(Cc3ccccc3)C(=O)[C@@H]21,28,-2,nt,-1,-5,-9
C[C@@H]1CN([C@@H](C)CO)C(=O)Cc2cc(NC(=O)CCN3CCOCC3)ccc2O[C@H]1CN(C)C,nt,nt,nt,-4[16.7 µM],8,5
Cc1noc(C)c1NC(=O)N(C)C[C@H]1Oc2ncc(C#CC3CC3)cc2C(=O)N([C@H](C)CO)C[C@H]1C,-11[16.7 µM],nt,nt,8[16.7 µM],-3,6
COC(=O)c1cccc(NC(=O)c2ccc(S(=O)(=O)N(C)c3ccccc3OC)cc2)c1,15,-3,6,0,-3,-13
O=C(O)CCNc1ccc(NCCC(=O)O)c2c1C(=O)c1ccccc1C2=O,22,-9,3,nt,10,-5
COc1ccc(CN2CC(=O)N3[C@H]4c5cc(C)ccc5OC[C@@H]4[C@H](c4ccccc4)[C@]3(C)C2=O)cc1,6,-5,-10,-1,3,9
COc1ccc(OCc2n[nH]c(=S)n2-c2ccc(C)cc2)cc1,-21,6,-2,nt,6,-3
COc1ccc(/C=C/C(=O)c2ccc3c(c2)OCO3)c(OC)c1,-39,0,3,145*,-7,-27
Oc1c(C(c2ccccc2)N2CCOCC2)ccc2ccccc12 (stereo not given),72*,-10,5,-5,-2,-12
CCCC(=O)Nc1ccc2c(c1)C(=O)N(C)C[C@@H](OC)[C@H](C)CN(Cc1ccncc1)[C@@H](C)CO2,nt,nt,-12,5[16.7 µM],nt,2
COc1ccc(CN(C)C[C@H]2Oc3c(NC(=O)NC(C)C)cccc3C(=O)N([C@H](C)CO)C[C@H]2C)cc1,nt,nt,-14,30[16.7 µM],107*,4
COC(=O)[C@@H]1[C@@H](CO)[C@@H]2Cn3c(ccc(C4=CCCCC4)c3=O)[C@@H]2N1Cc1cccnc1,-25[16.7 µM],nt,nt,nt,12,1
CSc1nnc(C)c(=O)n1COC(=O)c1cc(Cl)ccc1[N+](=O)[O-],11,-6,-9,0,-3,-3
Cc1ccc(/C=N/NC(=O)c2cccc(S(=O)(=O)Nc3ccccc3Cl)c2)s1,nt,-7,-9,-4,-2,-1
COc1ccccc1CNC(=O)CSc1ccsc1[N+](=O)[O-],-5,7,-1,nt,-16,nt
O=C(NC1CCCCC1)C(c1ccccc1F)n1c(=O)c(-c2ccco2)nc2ccccc21 (stereo not given),59*,nt,-13,nt,-11,1
Cc1noc(C)c1S(=O)(=O)Nc1ccc2c(c1)C(=O)N([C@@H](C)CO)C[C@@H](C)[C@H](CN(C)CC1CC1)OCCCC[C@H](C)O2,18[16.7 µM],nt,nt,2[16.7 µM],nt,2
C[C@@H]1C(=O)N[C@@H](c2cccc(Cl)c2)CC=CC[C@H](C)Oc2ccccc2C(=O)N1C (mixture of isomers),nt,nt,2,nt,nt,-1
O=C(O)CCNc1nc(C(F)(F)F)nc2ccccc12,3,-10,-8,-3,1,-1
COc1cc(OC)nc(Oc2ccccc2C(=O)Oc2cccc(C)c2)n1,nt,74*,nt,-2,nt,nt
O=C(c1ccc(Cl)c(Cl)c1)N(Cc1ccco1)c1ccc(O)cc1,nt,54*,nt,nt,nt,nt
O=C(Nc1ccc(F)cc1)N[C@H]1CC[C@H](CCn2cc(C3(O)CCCC3)nn2)O[C@H]1CO,10[16.7 µM],nt,nt,nt,-3,1
SMILES,HIV Env fusion,Vif imaging,FN deposition inh,miR-122 sensor,S100A4 MyoIIA,rRNA inh HTS
Fc1ccc(CN2[C@@H]3CN(CC(F)(F)F)C[C@H]2C3c2ccc(Br)cc2)cc1 (stereo not given in full),nt,nt,-12,nt,nt,-54
CCC/C(O)=C1\C(=O)CC(C)(C)CC1=NCc1ccccc1,38,-3,-2,nt,2,-22*
C[C@@H]1CN([C@H](C)CO)C(=O)c2ccccc2-c2ccccc2CO[C@@H]1CN(C)C(=O)Nc1cccc(C(F)(F)F)c1,-1[16.7 µM],nt,-5,nt,3,1
C[C@@H]1CN([C@@H](C)CO)C(=O)c2cccc(NC(=O)NC3CCCCC3)c2O[C@@H]1CN(C)Cc1ccc(C(F)(F)F)cc1,15[16.7 µM],nt,1,8[16.7 µM],-7,-6
COc1ccc(NC(=O)N(C)C[C@H]2OCCCC[C@H](C)Oc3ccc(NS(C)(=O)=O)cc3C(=O)N([C@@H](C)CO)C[C@@H]2C)cc1,9[16.7 µM],nt,nt,-4[16.7 µM],4,-4
Cn1nccc1C(=O)N/N=C/c1c(O)ccc2ccccc12,66*,-20,13,6,5,-20
Cc1ccc(C(=O)Nc2cccc(-c3cn4ccccc4n3)c2)cc1,-34,-1,-13,9,-5,-29*
Nc1nc(NCc2ccccc2)nc(NCCO)c1[N+](=O)[O-],63*,7,7,-7,0,4
COc1ccc2c3c(n(C)c2c1)[C@H](CO)N(C)CC31CCN(C(=O)C2CCC2)CC1,nt,nt,nt,nt,nt,1
CCc1ccc(N(C(=O)c2snc(C(N)=O)c2N)C(C(=O)NCCC(C)C)c2c[nH]c3ccccc23)cc1 (stereo not given),118*,9,-2,-4,nt,nt
C=CCNC(=S)Nc1sc2c(c1C(N)=O)CCCC2,-2,1,4,9,-2,-31*
COc1ccc(OC)c(S(=O)(=O)NC2CCCCC2)c1,nt,6,nt,84,7,-3
O=C(Cc1ccc([N+](=O)[O-])cc1)Nc1ccc2c(c1)OCO2,6,-3,8,nt,0,11
CCc1nc2ccc(F)cc2c(C(=O)NC2CCCCC2C)c1C (stereo not given),-98,54*,0,2,1,-4
COc1ccc(NC(=O)CN2CCN(c3ccccc3C)CC2)cc1,-3,6,-2,4,10,-31*
O=C(Nc1ccc(OC(F)(F)F)cc1)N1CCN(c2ccnc3cc(Cl)ccc23)CC1,28,-4,12,14,-20,-29*
COc1ccccc1/C=C1\SC(=S)N(CCC(=O)NCCCn2ccnc2)C1=O,17,?,6,4,1,-24*
